We go through seven molecules from ChEMBL document CHEMBL3352416, “Discovery of carbohybrid-based 2-aminopyrimidine analogues as a new class of rapid-acting antimalarial agents using image-based cytological profiling assay” (J Med Chem, 2014).

By EC50 is commonly meant the concentration giving half of the maximal effect. Lower therefore signals a more potent agent.

Each structure is given as a SMILES string.

The assay has as its system Plasmodium falciparum. Briefly: Antimalarial activity against Plasmodium falciparum K1 by automated image mining based cytological profiling assay. The class given is functional, organism-based. The method, boiled down: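 Parasite cultures in 384-well format, read by automated imaging. Infected erythrocytes detected by DAPI nuclear staining against WGA-AlexaFluor 488 host-cell stain, and viability by Mitotracker Red CMXRos. Total culture parasitaemia quantified. EC50 given as mean±SD of two independent experiments, each in duplicate.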

`COc1ccc(O[C@@H]([C@H](Oc2ccc(OC)cc2)c2cnn(C)c2)[C@@H](COC(c2ccccc2)(c2ccccc2)c2ccccc2)OS(C)(=O)=O)cc1`: the EC50 stood at 237 nM. For `COc1ccc(CO[C@H]([C@H](OCc2ccc(OC)cc2)c2cnn(C)c2)[C@@H](COC(c2ccccc2)(c2ccccc2)c2ccccc2)OS(C)(=O)=O)cc1`, the EC50 stood at 158 nM. The result for `COc1ccc(CO[C@@H]([C@H](OCc2ccc(OC)cc2)c2cnc(N(C)C)nc2)[C@@H](COC(c2ccccc2)(c2ccccc2)c2ccccc2)OS(C)(=O)=O)cc1` reads 198 nM; that for `COc1ccc(CO[C@H]([C@H](COC(c2ccccc2)(c2ccccc2)c2ccccc2)N=[N+]=[N-])[C@H](OCc2ccc(OC)cc2)c2cnc(N(C)C)nc2)cc1`, 167 nM; that for `COc1ccc(CO[C@@H]([C@H](COS(C)(=O)=O)N=[N+]=[N-])[C@H](OCc2ccc(OC)cc2)c2cnc(N(C)C)nc2)cc1`, 6660 nM.

On to `COc1ccc(CO[C@H]([C@H](O)COC(c2ccccc2)(c2ccccc2)c2ccccc2)[C@H](OCc2ccc(OC)cc2)c2cnc(N(C)C)nc2)cc1`, for which the response was half-maximal at 559 nM (EC50). `COc1ccc(CO[C@H]([C@H](COCc2ccccc2)N=[N+]=[N-])[C@H](OCc2ccc(OC)cc2)c2cnc(N(C)C)nc2)cc1` registered a concentration giving a half-maximal response (EC50) of 1200 nM.
